These results are taken from ChEMBL document CHEMBL4627345, “Anti-inflammatory effect and inhibition of nitric oxide production by targeting COXs and iNOS enzymes with the 1,2-diphenylbenzimidazole pharmacophore” (Bioorg Med Chem, 2020).

The structures appear in SMILES notation. Active and inactive are the calls of the source. No cut-off for these calls is given here.

The target of series [1] is T1, Nitric oxide synthase, inducible (Mus musculus) (UniProt P29477).
T1 sequence (whole entry): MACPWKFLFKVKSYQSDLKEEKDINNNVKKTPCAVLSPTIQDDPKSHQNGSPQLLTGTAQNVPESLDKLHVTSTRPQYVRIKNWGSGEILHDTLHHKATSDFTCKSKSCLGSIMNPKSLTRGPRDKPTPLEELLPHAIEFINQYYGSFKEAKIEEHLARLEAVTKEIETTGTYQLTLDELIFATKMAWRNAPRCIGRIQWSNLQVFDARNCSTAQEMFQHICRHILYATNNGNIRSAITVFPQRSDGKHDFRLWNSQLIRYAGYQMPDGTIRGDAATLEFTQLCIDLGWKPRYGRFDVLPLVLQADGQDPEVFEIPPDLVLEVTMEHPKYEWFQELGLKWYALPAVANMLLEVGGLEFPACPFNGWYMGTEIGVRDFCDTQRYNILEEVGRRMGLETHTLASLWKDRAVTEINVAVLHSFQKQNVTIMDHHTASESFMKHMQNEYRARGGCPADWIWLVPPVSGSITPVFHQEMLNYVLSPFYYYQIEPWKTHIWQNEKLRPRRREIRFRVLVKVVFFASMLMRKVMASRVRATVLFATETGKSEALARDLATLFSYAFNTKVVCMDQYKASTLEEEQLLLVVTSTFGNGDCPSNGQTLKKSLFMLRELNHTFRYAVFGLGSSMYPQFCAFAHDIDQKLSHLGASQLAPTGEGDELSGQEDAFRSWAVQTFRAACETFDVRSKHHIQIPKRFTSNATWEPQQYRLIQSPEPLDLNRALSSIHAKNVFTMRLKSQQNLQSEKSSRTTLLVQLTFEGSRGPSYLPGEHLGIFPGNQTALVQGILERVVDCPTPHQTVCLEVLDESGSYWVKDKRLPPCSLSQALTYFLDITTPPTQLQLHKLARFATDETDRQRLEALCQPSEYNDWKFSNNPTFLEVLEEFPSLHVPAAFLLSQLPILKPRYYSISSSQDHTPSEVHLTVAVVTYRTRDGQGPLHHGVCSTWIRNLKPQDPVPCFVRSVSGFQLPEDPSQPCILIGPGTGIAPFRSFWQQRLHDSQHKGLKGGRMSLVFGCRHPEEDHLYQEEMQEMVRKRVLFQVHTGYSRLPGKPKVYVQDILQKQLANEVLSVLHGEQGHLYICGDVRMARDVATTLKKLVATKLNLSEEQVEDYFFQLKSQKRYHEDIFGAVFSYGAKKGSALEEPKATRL
The series can be described thus: Inhibition of iNOS in mouse macrophages assessed as reduction in LPS-induced nitric oxide production at 50 uM incubated for overnight by griess assay relative to control. In a few lines: (§1)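 Murine macrophages seeded at 4 x10^4 per well with compound at 50 or 100 µM, with or without LPS (100 ng/mL), overnight under standard conditions. Supernatant mixed 1:1 with Griess reagent and read at 570 nm. Nitrite quantified from a NaNO2 standard curve. Triplicates in three independent experiments.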

In another series the test system is RAW264.7. Kind of series: Cytotoxicity against mouse RAW264.7 cells assessed as reduction in cell viability at 500 uM measured after 24 hrs by MTT assay. The format is cell-based. Conditions: raw264.7, 24 h. In a few lines: (§2)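 RAW 264.7 murine macrophages grown in RPMI-1640 with 10% heat-inactivated FBS at 37 °C, 5% CO2. Cells seeded at 4 x10^4 per well and exposed 24 h to 0–500 µM compound (DMSO 0.2% final). Medium replaced with 0.5 mg/mL MTT for 4 h, formazan dissolved in isopropanol, absorbance read at 570 nm. Triplicates in three independent experiments.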

Series [2] in a line: Selectivity index, ratio of inhibition of human recombinant COX-2 at 100 uM to inhibition of bovine COX-1 at 100 uM. Summed up:
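SI is COX-2/COX-1 activity ratio. Percent inhibition at 100 µM: human recombinant COX-2 (15 min preincubation) and bovine COX-1 (5 min preincubation). Fluorometric ADHP/arachidonic acid read-out after 5 min.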

In a further series the test system is Rattus norvegicus. The series can be described thus: Antiinflammatory activity in Wistar rat assessed as inhibition of carrageenan-induced paw edema formation at 100 mg/kg, po administered 1 hr before carrageenan stimulation and measured after up to 6 hrs relative to control. Type of series: functional. Summed up: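 Male Wistar rats (250–300 g), N = 5 per group, dosed orally 1 h before 0.1 mL of 1% carrageenan in physiological saline was injected into the right paw. Paw volume was read by plethysmometer at 0, 1, 2, 3, 4, 5 and 6 h. Edema was taken as the right-minus-left paw volume difference. % inhibition = (untreated − treated)/untreated × 100 at each time point.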

For series [3], the target named is T2, Prostaglandin G/H synthase 1 (Bos taurus) (UniProt O62664).
T2 sequence (whole entry): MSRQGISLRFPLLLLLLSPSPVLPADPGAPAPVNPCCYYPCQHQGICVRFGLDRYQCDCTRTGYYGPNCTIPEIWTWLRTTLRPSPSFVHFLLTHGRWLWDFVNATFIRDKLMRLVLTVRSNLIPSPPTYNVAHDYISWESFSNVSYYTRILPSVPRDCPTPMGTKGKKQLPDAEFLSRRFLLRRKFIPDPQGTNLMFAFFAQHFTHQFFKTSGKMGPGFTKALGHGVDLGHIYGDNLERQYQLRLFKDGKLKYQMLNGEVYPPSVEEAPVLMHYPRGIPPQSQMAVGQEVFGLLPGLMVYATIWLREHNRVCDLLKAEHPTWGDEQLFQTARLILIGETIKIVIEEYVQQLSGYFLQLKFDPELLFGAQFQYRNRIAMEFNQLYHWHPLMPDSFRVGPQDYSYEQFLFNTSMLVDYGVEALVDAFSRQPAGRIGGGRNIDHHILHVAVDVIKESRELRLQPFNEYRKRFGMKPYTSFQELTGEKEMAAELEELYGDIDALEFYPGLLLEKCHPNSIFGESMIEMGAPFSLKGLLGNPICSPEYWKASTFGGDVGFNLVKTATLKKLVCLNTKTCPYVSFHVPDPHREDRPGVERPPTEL
The series can be described thus: Inhibition of bovine COX1 at 100 uM using arachidonic acid as substrate preincubated for 5 mins followed by substrate addition and measured after 5 mins by […]-based fluorescence assay relative to control. Summed up:
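Bovine COX-1 preincubated 5 min in buffer with compound (100 µM) or SC-560 as reference. ADHP and arachidonic acid then added, and resorufin fluorescence read after 5 min (ex 530–540 / em 585–595 nm). Resorufin arises from ADHP reacting with the COX-derived PGG2.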

For series [4], the target named is T3, Prostaglandin G/H synthase 2 (Homo sapiens, UniProt P35354).
T3 sequence (P35354 whole entry): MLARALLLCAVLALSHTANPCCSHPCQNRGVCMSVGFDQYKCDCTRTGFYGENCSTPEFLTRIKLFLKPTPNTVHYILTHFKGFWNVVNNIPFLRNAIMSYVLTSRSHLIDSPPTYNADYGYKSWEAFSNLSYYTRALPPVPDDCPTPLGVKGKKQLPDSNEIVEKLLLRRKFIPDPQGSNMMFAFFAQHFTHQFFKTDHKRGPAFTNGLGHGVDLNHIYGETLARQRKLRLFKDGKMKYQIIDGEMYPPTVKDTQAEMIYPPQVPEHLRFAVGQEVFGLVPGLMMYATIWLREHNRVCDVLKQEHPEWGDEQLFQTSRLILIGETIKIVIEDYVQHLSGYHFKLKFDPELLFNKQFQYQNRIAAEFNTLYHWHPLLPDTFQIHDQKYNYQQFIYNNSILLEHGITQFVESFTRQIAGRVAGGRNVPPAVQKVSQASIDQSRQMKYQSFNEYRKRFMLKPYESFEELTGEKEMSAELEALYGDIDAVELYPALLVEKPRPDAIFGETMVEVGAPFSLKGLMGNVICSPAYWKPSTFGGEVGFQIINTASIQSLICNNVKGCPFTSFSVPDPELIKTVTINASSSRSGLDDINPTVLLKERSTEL
Kind of series: Inhibition of human recombinant COX-2 using arachidonic acid as substrate preincubated for 15 mins followed by substrate addition and measured after 5 mins by […]-based fluorescence assay. In a few lines:
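Human recombinant COX-2 preincubated 15 min in buffer with compound (100 µM) or DuP-697 as reference. ADHP and arachidonic acid then added, and resorufin fluorescence read after 5 min (ex 530–540 / em 585–595 nm).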

A short description of series [5]: Cytotoxicity against mouse RAW264.7 cells assessed as cell viability at 100 uM measured after 24 hrs by MTT assay relative to control. The format is cell-based. Conditions: read-out: Activity. In a few lines: as §2
Series [6] has as its target T1, Nitric oxide synthase, inducible (Mus musculus). Kind of series: Inhibition of iNOS in mouse macrophages assessed as reduction in LPS-induced nitric oxide production at 100 uM incubated for overnight by griess assay relative to control. Summed up: as §1
A short description of series [7]: Cytotoxicity against mouse RAW264.7 cells assessed as cell viability at 500 uM measured after 24 hrs by MTT assay relative to control. Type of series: cell-based. Conditions: read-out: Activity. Summed up:
as §2

For the compound `O=[N+]([O-])c1ccc(-n2c(-c3ccccc3)nc3ccccc32)cc1`, the inhibition in series [1] was 38.1%; in series [3] it was 40.6%; in series [6] it was 44%. In addition, the Activity result in the series on RAW264.7 is listed as “Toxic”. Further, in series [2], the Selectivity Index was determined as 1.05. The inhibition result with Rattus norvegicus was “Active”. Besides, in series [4], the IC50 turned out to be 162 µM. For the same compound, in series [5], the viability at 24 h, 100 µM is more than 90%.

For `CC(=O)Nc1ccc(-n2c(-c3ccc(Cl)cc3)nc3ccccc32)cc1`, the inhibition came to 75.9% in series [1], 47.4% in [3] and 86.4% in series [6]. Moreover, in [2], the Selectivity Index came out at 0.51. In the series on Rattus norvegicus, the inhibition result is “Active”. In addition, the viability at 24 h, 100 µM in series [5] was more than 90%.

As to `CC(=O)Nc1ccc(-c2nc3ccccc3n2-c2ccc(NC(C)=O)cc2)cc1`, the inhibition in series [1] was 10.1%; in [3], 59.5%; in series [6], 15.3%. Further, the Selectivity Index in [2] is 0.53. Also, the inhibition result in the series on Rattus norvegicus is “Active”. Besides, the viability at 24 h, 100 µM in series [5] was more than 90%.

Consider `CC(C)Cc1ccc(C(C)C(=O)O)cc1` (stereo not drawn) [IBUPROFEN], for which the inhibition in series [1] is 82.1%; in series [3] it was 56.6%; in series [6], 83.7%. For the same compound, the inhibition in vivo at 100 mg/kg in the series on Rattus norvegicus was 42%.

Take `CC(=O)Nc1ccc(-n2c(-c3ccc(Br)cc3)nc3ccccc32)cc1`: the values for the inhibition in series [1], in series [3] and in series [6] were 77.3%, 48.7% and 83.6%, respectively. The Selectivity Index in [2] amounted to 0.58. Further, the inhibition entry in the series with Rattus norvegicus was “Active”. The viability at 24 h, 100 µM in series [5] is more than 90%.

On to `O=[N+]([O-])c1ccc(-c2nc3ccccc3n2-c2ccc([N+](=O)[O-])cc2)cc1`, for which the results for the inhibition in series [1], in series [3] and in series [6] were 22.4%, 29.3% and 33.8%, respectively. Also, the Selectivity Index in series [2] was 1.63. Further, the inhibition in vivo at 100 mg/kg in the series with Rattus norvegicus was 42%. Besides, the viability at 24 h, 100 µM in [5] was not above 90%. Further, the viability at 24 h, 500 µM in [7] is not above 90%.

Turning to `N#Cc1ccc(-c2nc3ccccc3n2-c2ccc([N+](=O)[O-])cc2)cc1`, the inhibition in series [1] stood at 24.4%; in series [3], 29%; in [6], 46%. The Activity entry in the series on RAW264.7 is “Toxic”. In [2], the Selectivity Index was 1.63. In addition, the inhibition result in the series on Rattus norvegicus was “Active”. Further, the viability at 24 h, 100 µM in series [5] was more than 90%.

For `O=[N+]([O-])c1ccc(-n2c(-c3ccc(Cl)cc3)nc3ccccc32)cc1`, the values for the inhibition in [1], in [3] and in series [6] were 53.2%, 17.6% and 53.9%, respectively. In the series with RAW264.7, the Activity entry was “Toxic”. In series [2], the Selectivity Index was 1.37. Also, in the series on Rattus norvegicus, the inhibition result was “Active”. The viability at 24 h, 100 µM in [5] is more than 90%.

Turning to `O=C(O)c1ccc(-c2nc3ccccc3n2-c2ccc([N+](=O)[O-])cc2)cc1`, the inhibition in series [1] was determined as 32.6%; in series [3], 31%; in [6] it was 46.2%. In the series with RAW264.7, the Activity result is “Toxic”. Further, the Selectivity Index in series [2] was determined as 1.06. Besides, the inhibition result in the series with Rattus norvegicus was “Active”. In addition, the viability at 24 h, 100 µM in series [5] was more than 90%.

`O=[N+]([O-])c1ccc(-n2c(-c3ccc(Br)cc3)nc3ccccc32)cc1`: the figures for the inhibition in [1], in [3] and in series [6] were 46.5%, 18.3% and 45.8%, respectively. Moreover, the Activity entry in the series with RAW264.7 is listed as “Toxic”. Also, the Selectivity Index in [2] worked out at 2.77. For the same compound, in the series on Rattus norvegicus, the inhibition in vivo at 100 mg/kg was 42%. Also, in [4], the IC50 turned out to be 102 µM. For the same compound, the viability at 24 h, 100 µM in series [5] was more than 90%.

Consider `Cc1ccc(-c2ncc(Cl)cc2-c2ccc(S(C)(=O)=O)cc2)cn1` [ETORICOXIB], for which the inhibition in series [1] is 79.8%; in series [3], 23.4%; in series [6], 87.3%. For the same compound, in series [2], the Selectivity Index was 2.68. Moreover, the inhibition in vivo at 100 mg/kg in the series with Rattus norvegicus worked out at 35%.

Regarding `Nc1ccc(-n2c(-c3ccc(Br)cc3)nc3ccccc32)cc1`, the inhibition in series [1] is 62.5%; in series [3], 62.3%; in [6], 74.2%. Moreover, in [2], the Selectivity Index stood at 0.11. In addition, the inhibition entry in the series with Rattus norvegicus was “Active”. The viability at 24 h, 100 µM in [5] is more than 90%. For the same compound, the viability at 24 h, 500 µM in [7] is not below 80%.
